Laboratory results reported in ChEMBL document CHEMBL1143718, “Synthesis and structure-activity relationships study of novel anti-tumor carbamate anhydrovinblastine analogues” (Bioorg Med Chem, 2007).
pIC50: −log10 of the molar value.

How the values were obtained:
A549 [1] = test: Cytotoxicity against human A549 cells after 72 hrs by SRB assay; format: functional, cell-based; settings: A549, 72 h
How it was run: (§1)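 Ditartrate salts tested. ATCC A549 or HeLa cells seeded at 6000 cells/well and attached overnight, then treated in triplicate with graded concentrations, 37 °C, 72 h. Fixed with 10% TCA at 4 °C for 60 min, stained with 0.4% SRB, bound dye dissolved in Tris, A515 read. IC50 by Logit method, mean of three independent tests.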

HeLa = test: Cytotoxicity against human HeLa cells after 72 hrs by SRB assay; format: functional, cell-based; how it was run: as §1
A549 [2] = test: Antitumor activity in nude BALB/c mouse bearing A549 cell xenografts assessed as tumor growth inhibition at 10 mg/kg, iv after 12 days; format: functional, Homo sapiens; settings: A549, 288 h
How it was run: (§2)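 Female 7-week-old SPF BALB/cA nude mice (18-22 g) received 2.5 × 10^6 A549 cells subcutaneously in the axilla. Once tumors reached 100-300 mm3, they were dosed iv at 10 mg/kg on days 1 and 4 (6 mice; 12 controls). Tumor volume and body weight were measured three times weekly. Inhibition was computed from mean relative tumor volume versus control on day 12 after dosing. Means ± SD, Student's t test.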

A549 [3] = test: Antitumor activity in nude BALB/c mouse bearing A549 cell xenografts assessed as relative tumor volume at 10 mg/kg, iv; format: functional, Homo sapiens; how it was run: as §2
Mus musculus [4] = test: Effect on Body weight in nude BALB/c mouse bearing A549 cell xenografts at 10 mg/kg, iv; format: functional; how it was run: as §2
A549 [5] = test: Antitumor activity in nude BALB/c mouse bearing A549 cell xenografts assessed as tumor growth inhibition at 6 mg/kg, iv after 12 days; format: functional, Homo sapiens; settings: A549, 288 h
How it was run: (§3)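 A549 s.c. axillary xenografts (2.5 × 10^6 cells) in female 7-week-old SPF BALB/cA-nude mice. Single i.v. dose on day 1 once tumors reached 100-300 mm3. Inhibition = (control mean relative tumor volume − treated)/control × 100%, on day 12 after dosing. Groups of 6, controls 12. Significance by Student's t test.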

A549 [6] = test: Antitumor activity in nude BALB/c mouse bearing A549 cell xenografts assessed as relative tumor volume at 3 mg/kg, iv; format: functional, Homo sapiens
How it was run: (§4)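 Female 7-week-old SPF BALB/cA-nude mice (18-22 g), 2.5 × 10^6 A549 cells implanted s.c. in axilla. Dosing at tumor volume 100-300 mm3, single i.v. dose on day 1. Tumor volume and body weight measured three times a week. Relative tumor volume and body weight reported initial/end. Groups of 6 treated, 12 controls. Means ± SD.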

Mus musculus [7] = test: Effect on Body weight in nude BALB/c mouse bearing A549 cell xenografts at 1.5 mg/kg, iv; format: functional; how it was run: as §4
A549 [8] = test: Antitumor activity in nude BALB/c mouse bearing A549 cell xenografts assessed as tumor growth inhibition at 3 mg/kg, iv after 12 days; format: functional, Homo sapiens; settings: A549, 288 h; how it was run: as §3
A549 [9] = test: Antitumor activity in nude BALB/c mouse bearing A549 cell xenografts assessed as tumor growth inhibition at 1.5 mg/kg, iv after 12 days; format: functional, Homo sapiens; settings: A549, 288 h; how it was run: as §3
Mus musculus [10] = test: Effect on Body weight in nude BALB/c mouse bearing A549 cell xenografts at 6 mg/kg, iv; format: functional; how it was run: as §4
A549 [11] = test: Antitumor activity in nude BALB/c mouse bearing A549 cell xenografts assessed as relative tumor volume at 6 mg/kg, iv; format: functional, Homo sapiens; how it was run: as §4
A549 [12] = test: Antitumor activity in nude BALB/c mouse bearing A549 cell xenografts assessed as relative tumor volume at 1.5 mg/kg, iv; format: functional, Homo sapiens; how it was run: as §4
Mus musculus [13] = test: Effect on Body weight in nude BALB/c mouse bearing A549 cell xenografts at 3 mg/kg, iv; format: functional; how it was run: as §4

| Compound | pIC50 (A549 [1]) | pIC50 (HeLa) | other results |
| --- | --- | --- | --- |
| CCOC(=O)NC[C@]1(O)[C@H](OC(C)=O)[C@]2(CC)C=CCN3CC[C@@]4(c5cc([C@@]6(C(=O)OC)C[C@@H]7C=C(CC)CN(CCc8c6[nH]c6ccccc86)C7)c(OC)cc5N(C)[C@@H]14)[C@@H]32 | 7.29 | 7.80 |  |
| CCC1=C[C@@H]2CN(C1)Cc1c([nH]c3ccccc13)[C@@](C(=O)OC)(c1cc3c(cc1OC)N(C)[C@H]1[C@@](O)(C(=O)OC)[C@H](OC(C)=O)[C@]4(CC)C=CCN5CC[C@]31[C@@H]54)C2 [VINORELBINE] | 7.31 | 7.59 | inhibition in vivo at 10 mg/kg (A549 [2]): 75.9%; Activity (A549 [3]): 2.66; Activity (Mus musculus [4]): 16.4 g |
| CCC1=C[C@@H]2CN(CCc3c([nH]c4ccccc34)[C@@](C(=O)OC)(c3cc4c(cc3OC)N(C)[C@H]3[C@](O)(CNC(=O)OCc5ccc([N+](=O)[O-])cc5)[C@H](OC(C)=O)[C@]5(CC)C=CCN6CC[C@]43[C@@H]65)C2)C1 | 7.42 | 8.00 |  |
| CCCCCOC(=O)NC[C@]1(O)[C@H](OC(C)=O)[C@]2(CC)C=CCN3CC[C@@]4(c5cc([C@@]6(C(=O)OC)C[C@@H]7C=C(CC)CN(CCc8c6[nH]c6ccccc86)C7)c(OC)cc5N(C)[C@@H]14)[C@@H]32 | 6.37 | 6.74 |  |
| CCC1=C[C@@H]2CN(CCc3c([nH]c4ccccc34)[C@@](C(=O)OC)(c3cc4c(cc3OC)N(C)[C@H]3[C@](O)(CNC(=O)OC(C)(C)C)[C@H](OC(C)=O)[C@]5(CC)C=CCN6CC[C@]43[C@@H]65)C2)C1 | 6.22 | 7.02 |  |
| CCC1=C[C@@H]2CN(CCc3c([nH]c4ccccc34)[C@@](C(=O)OC)(c3cc4c(cc3OC)N(C)[C@H]3[C@](O)(CNC(=O)OCc5ccc6c(c5)OCO6)[C@H](OC(C)=O)[C@]5(CC)C=CCN6CC[C@]43[C@@H]65)C2)C1 | 7.12 | 7.77 |  |
| CCC1=C[C@@H]2CN(CCc3c([nH]c4ccccc34)[C@@](C(=O)OC)(c3cc4c(cc3OC)N(C)[C@H]3[C@](O)(CNC(=O)OCC(C)C)[C@H](OC(C)=O)[C@]5(CC)C=CCN6CC[C@]43[C@@H]65)C2)C1 | 7.18 | 7.17 |  |
| CCC1=C[C@@H]2CN(CCc3c([nH]c4ccccc34)[C@@](C(=O)OC)(c3cc4c(cc3OC)N(C)[C@H]3[C@](O)(CNC(=O)OCc5ccc(Cl)cc5)[C@H](OC(C)=O)[C@]5(CC)C=CCN6CC[C@]43[C@@H]65)C2)C1 | 7.05 | 8.22 |  |
| CCC1=C[C@@H]2CN(CCc3c([nH]c4ccccc34)[C@@](C(=O)OC)(c3cc4c(cc3OC)N(C)[C@H]3[C@](O)(CNC(=O)OC)[C@H](OC(C)=O)[C@]5(CC)C=CCN6CC[C@]43[C@@H]65)C2)C1 | 7.42 | 8.05 | inhibition in vivo at 6 mg/kg (A549 [5]): 68.5%; Activity (A549 [6]): 6.96; Activity (Mus musculus [7]): 21.3 g; inhibition in vivo at 3 mg/kg (A549 [8]): 37.1%; inhibition in vivo at 1.5 mg/kg (A549 [9]): 26%; Activity (Mus musculus [10]): 18.8 g; Activity (A549 [11]): 3.48; Activity (A549 [12]): 8.18; Activity (Mus musculus [13]): 20.4 g |
| CCC1=C[C@@H]2CN(CCc3c([nH]c4ccccc34)[C@@](C(=O)OC)(c3cc4c(cc3OC)N(C)[C@H]3[C@](O)(CNC(=O)OCc5cccc(Cl)c5)[C@H](OC(C)=O)[C@]5(CC)C=CCN6CC[C@]43[C@@H]65)C2)C1 | 6.69 | 7.41 |  |
| CCC1=C[C@@H]2CN(CCc3c([nH]c4ccccc34)[C@@](C(=O)OC)(c3cc4c(cc3OC)N(C)[C@H]3[C@](O)(CNC(=O)OCC5CC5)[C@H](OC(C)=O)[C@]5(CC)C=CCN6CC[C@]43[C@@H]65)C2)C1 | 7.21 | 7.89 |  |
| CCC1=C[C@@H]2CN(CCc3c([nH]c4ccccc34)[C@@](C(=O)OC)(c3cc4c(cc3OC)N(C)[C@H]3[C@](O)(CNC(=O)OCc5ccc(OC)cc5)[C@H](OC(C)=O)[C@]5(CC)C=CCN6CC[C@]43[C@@H]65)C2)C1 | 7.17 | 8.10 |  |
| CCC1=C[C@@H]2CN(CCc3c([nH]c4ccccc34)[C@@](C(=O)OC)(c3cc4c(cc3OC)N(C)[C@H]3[C@](O)(CNC(=O)OCc5ccccc5[N+](=O)[O-])[C@H](OC(C)=O)[C@]5(CC)C=CCN6CC[C@]43[C@@H]65)C2)C1 | 7.21 | 7.18 |  |
| CCC1=C[C@@H]2CN(CCc3c([nH]c4ccccc34)[C@@](C(=O)OC)(c3cc4c(cc3OC)N(C)[C@H]3[C@](O)(CNC(=O)OC5CCCCC5)[C@H](OC(C)=O)[C@]5(CC)C=CCN6CC[C@]43[C@@H]65)C2)C1 | 6.42 | 6.60 |  |
| CCC1=C[C@@H]2CN(CCc3c([nH]c4ccccc34)[C@@](C(=O)OC)(c3cc4c(cc3OC)N(C)[C@H]3[C@](O)(CNC(=O)OC(C)C)[C@H](OC(C)=O)[C@]5(CC)C=CCN6CC[C@]43[C@@H]65)C2)C1 | 6.79 | 7.57 |  |
| CCC1=C[C@@H]2CN(CCc3c([nH]c4ccccc34)[C@@](C(=O)OC)(c3cc4c(cc3OC)N(C)[C@H]3[C@](O)(CNC(=O)Oc5ccccc5OC)[C@H](OC(C)=O)[C@]5(CC)C=CCN6CC[C@]43[C@@H]65)C2)C1 | 6.22 | 6.83 |  |
| CCC1=C[C@@H]2CN(CCc3c([nH]c4ccccc34)[C@@](C(=O)OC)(c3cc4c(cc3OC)N(C)[C@H]3[C@](O)(CNC(=O)OC5CCC5)[C@H](OC(C)=O)[C@]5(CC)C=CCN6CC[C@]43[C@@H]65)C2)C1 | 6.92 | 7.64 |  |
| CCC1=C[C@@H]2CN(CCc3c([nH]c4ccccc34)[C@@](C(=O)OC)(c3cc4c(cc3OC)N(C)[C@H]3[C@](O)(CNC(=O)OCc5ccccc5)[C@H](OC(C)=O)[C@]5(CC)C=CCN6CC[C@]43[C@@H]65)C2)C1 | 7.24 | 7.27 |  |
| CCC1=C[C@@H]2CN(CCc3c([nH]c4ccccc34)[C@@](C(=O)OC)(c3cc4c(cc3OC)N(C)[C@H]3[C@](O)(CNC(=O)Oc5ccc(OC)cc5)[C@H](OC(C)=O)[C@]5(CC)C=CCN6CC[C@]43[C@@H]65)C2)C1 | 6.44 | 7.31 |  |
| CCC1=C[C@@H]2CN(CCc3c([nH]c4ccccc34)[C@@](C(=O)OC)(c3cc4c(cc3OC)N(C)[C@H]3[C@](O)(CNC(=O)OC5CCCC5)[C@H](OC(C)=O)[C@]5(CC)C=CCN6CC[C@]43[C@@H]65)C2)C1 | 6.75 | 6.88 |  |
| CCC1=C[C@@H]2CN(CCc3c([nH]c4ccccc34)[C@@](C(=O)OC)(c3cc4c(cc3OC)N(C)[C@H]3[C@](O)(CNC(=O)Oc5ccccc5)[C@H](OC(C)=O)[C@]5(CC)C=CCN6CC[C@]43[C@@H]65)C2)C1 | 6.96 | 6.70 |  |
| CCC1=C[C@@H]2CN(CCc3c([nH]c4ccccc34)[C@@](C(=O)OC)(c3cc4c(cc3OC)N(C)[C@H]3[C@](O)(CNC(=O)OCCOC)[C@H](OC(C)=O)[C@]5(CC)C=CCN6CC[C@]43[C@@H]65)C2)C1 | 7.19 | 7.85 |  |
| CCC1=C[C@@H]2CN(CCc3c([nH]c4ccccc34)[C@@](C(=O)OC)(c3cc4c(cc3OC)N(C)[C@H]3[C@](O)(CNC(=O)OCc5ccccc5OC)[C@H](OC(C)=O)[C@]5(CC)C=CCN6CC[C@]43[C@@H]65)C2)C1 | 6.70 | 7.16 |  |
| CCC1=C[C@@H]2CN(CCc3c([nH]c4ccccc34)[C@@](C(=O)OC)(c3cc4c(cc3OC)N(C)[C@H]3[C@](O)(CNC(=O)OCCBr)[C@H](OC(C)=O)[C@]5(CC)C=CCN6CC[C@]43[C@@H]65)C2)C1 | 6.88 | 7.52 |  |
